A selection: hits, their analogues and other compounds. The true share with any hit is near 2.1%.
hK5 inh – kallikrein 5 (human) inhibition; inhibition, % at 5 µM; AID 873; 210,000 compounds, 0.59% hits; Q9Y337; recombinant hK5, fluorogenic AMC substrate cleavage;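 active = inhibition of 40% or more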
Target sequence (Q9Y337 67-293 limits assumed): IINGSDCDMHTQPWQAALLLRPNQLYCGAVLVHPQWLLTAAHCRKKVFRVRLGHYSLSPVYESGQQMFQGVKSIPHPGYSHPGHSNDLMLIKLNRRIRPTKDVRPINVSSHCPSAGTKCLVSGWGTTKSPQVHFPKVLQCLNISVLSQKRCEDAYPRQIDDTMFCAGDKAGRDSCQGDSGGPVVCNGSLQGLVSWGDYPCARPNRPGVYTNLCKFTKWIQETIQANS
Thrombin inh – thrombin (human) inhibition; P00734; alpha-thrombin, Boc-VPR-AMC fluorogenic substrate cleavage; inhibition, % at 5 µM; 220,000 compounds, 0.26% hits;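 active = inhibition at or above 40%; inactive = inhibition below 40%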
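System – human alpha-thrombin protein · Reagent – Boc-VPR-AMC substrate, 15 µM final · Compound – 5 µM single dose in 0.2% DMSO · Schedule – reaction at room temperature · Technique – AMC fluorescence at 355 nm excitation and 460 nm emission · Read-out basis – % inhibition relative to enzyme controls and enzyme-free blanks · Control set – no-compound enzyme wells and no-enzyme blanks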
FXIIa inh 1536 – blocks human coagulation factor XIIa protease activity; purified FXIIa, Boc-QGR-AMC fluorogenic substrate, 2 h; inhibition, % at 5 µM; 220,000 compounds, 0.3% hits; AID 800; in the data active = inhibition above about 40%
EP2 mod – EP2 receptor (human) modulation | 260,000 compounds, 0.83% hits | EP2-expressing cells, cAMP HTRF FRET, PGE2 co-stimulation | P43116 | induction, % at 25 µM;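 active = compounds whose cAMP rise, as percent of the full-agonist control response, exceeds 60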;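 also: rat C6 glioma line stably carrying human EP2 under a CMV promoter; the protocol text gives 20 µM as final concentration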
Target sequence (P43116 whole entry, looked up): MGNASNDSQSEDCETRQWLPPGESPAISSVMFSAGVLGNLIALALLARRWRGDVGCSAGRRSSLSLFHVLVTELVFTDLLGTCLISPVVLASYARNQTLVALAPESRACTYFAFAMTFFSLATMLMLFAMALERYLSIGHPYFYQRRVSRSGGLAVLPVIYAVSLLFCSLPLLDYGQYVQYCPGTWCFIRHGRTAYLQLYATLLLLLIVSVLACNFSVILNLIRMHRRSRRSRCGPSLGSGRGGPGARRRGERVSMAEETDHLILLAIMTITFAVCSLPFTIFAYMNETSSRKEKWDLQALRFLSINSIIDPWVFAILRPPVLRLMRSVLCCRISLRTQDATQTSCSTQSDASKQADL
PGE2 EP2 inh – EP2 receptor (human) inhibition | P43116 | C6 glioma cells expressing human EP2, cAMP TR-FRET; cells stimulated with saturating PGE2 | inhibition, % at 25 µM | 260,000 compounds, 0.52% hits;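 active = percent inhibition above 40 after rounding to a whole number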;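 also: rat C6 glioma host cells with rolipram phosphodiesterase inhibitor present; the protocol text gives 20 µM as final concentration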
FXIa inh – blocks human coagulation factor XIa protease activity; AID 798; P03951; 220,000 compounds, 0.14% hits; purified FXIa, Boc-Glu-Ala-Arg-AMC fluorogenic substrate; inhibition, % at 5 µM;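 active = inhibition of at least 40%; inactive = inhibition below 40%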;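 also: fluorescence of freed AMC excited at 355 nm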
A number is an active result; - = inactive; . = not tested or not shown.

SMILES	hK5 inh	Thrombin inh	FXIIa inh 1536	EP2 mod	PGE2 EP2 inh	FXIa inh
CC[C@H]1CN(C)[C@@H]2Cc3c([nH]c4ccccc34)C(=O)C[C@H]1[C@H]2C(=O)OC	.	.	.	-	52	.
COc1ccc(OC)c(-c2cc(C(=O)O)c3cc4ccccc4cc3n2)c1	.	.	.	-	55	.
O=C(Nc1nnc(-c2ccccc2)s1)c1ccc(Cl)c(S(=O)(=O)N2CCOCC2)c1	-	-	-	-	-	-
O=C(Nc1ccc(Nc2ccccc2)cc1)c1ccc(Br)o1	-	-	-	-	.	-
Nc1c(C(=O)c2ccc(Cl)cc2)sc2c1c(=O)[nH]c(=O)n2-c1ccccc1	-	-	-	-	-	-
O=C(COc1ccc(Cl)cc1Cl)N1CCN(c2ccccn2)CC1	-	-	-	-	-	-
O=C(NC1CCCC1)C(c1ccccn1)N(C(=O)c1csnn1)C1CC1 (stereo not given)	-	-	-	-	-	44
COc1cccc(C2SCC(=O)N2c2ccc(C)cc2)c1OC (stereo not given)	-	-	-	-	-	-
CC(C)C(=O)n1nc(-c2cccnc2)nc1NCc1ccc(F)cc1	.	99.8	-	-	-	-
O=[N+]([O-])c1ccc(OCCO)c(P(=O)(c2ccccc2)c2ccccc2)c1	-	-	-	-	-	70
COc1cccc(NC(=O)CSc2nnc(-c3ccc(C)cc3)n2C)c1	.	.	.	-	-	.
COCC(=O)Nc1nc(-c2ccccc2)ns1	58	-	-	-	-	-
CCn1c(SCc2ccccc2Cl)nnc1-c1ccncc1	.	.	.	-	-	.
CCOC(=O)CCCNC(=O)CCNC(=O)c1ccc(OC(C)C)cc1	40	-	-	-	-	-
Cc1cccc(C2(c3cccc(C)c3)OC(=O)c3ccccc32)c1	-	-	-	-	-	-
COc1ccc(C(=O)Nc2cccc(NC(C)=O)c2)cc1OC	-	-	-	-	-	-
Cc1ccccc1-n1ncc2c(SCC(=O)N3c4ccccc4CC3C)ncnc21 (stereo not given)	-	40.7	-	-	-	-
Cc1cccc(CN2CCC(N3CCCCC3)CC2)c1	.	.	.	-	-	.
CCCc1nc(SCC(=O)Nc2nc(C)c(C)s2)c2ccccc2n1	.	.	.	63.5	-	.
Cc1ccc(NC(=O)CN2CCC(c3nc4ccccc4s3)CC2)cc1	.	.	.	-	-	.
COc1ccc(-c2cnc(SCC(=O)Nc3ccc4c(c3)OCO4)n2Cc2ccco2)cc1	-	-	-	-	.	-
CCOC(=O)C1=NN(c2ccccc2)C2(S1)SC(C(C)=O)=C(C)N2c1ccccc1 (stereo not given)	-	-	-	63.3	-	-
CCOCCCNC(=S)N(Cc1ccccc1)Cc1cc2cc(C)cc(C)c2[nH]c1=O	.	.	.	-	-	.
CC1(C)Oc2ccc3ccc(=O)oc3c2/C(=C\Nc2ccccc2)C1=O	.	.	.	-	-	.
O=C(O)c1ccccc1-c1ccccc1C(=O)Nc1ccc2c(c1)Cc1ccccc1-2	.	.	.	-	-	.
SMILES	hK5 inh	Thrombin inh	FXIIa inh 1536	EP2 mod	PGE2 EP2 inh	FXIa inh
CCOC(=O)c1[nH]c(C)c(C(=O)Nc2ccc(C)cc2C)c1C	80	-	-	-	-	-
COc1ccccc1NC(=S)N1CCC(NC(=O)c2cccc(F)c2)CC1	.	.	.	-	-	.
CCCC(NC(=O)c1cnc(C(C)(C)C)nc1)c1ccc2c(c1)OCCO2 (stereo not given)	.	.	.	-	-	.
CN1c2cccc3cccc(c23)N(C)C1c1cccs1	-	-	-	64	-	-
O=C1CCc2cc(S(=O)(=O)N3CCC(c4ccccc4)C3)ccc2N1 (stereo not given)	.	.	.	-	-	.
CCCCC[C@@H](O)[C@@H]1C(=O)O[C@@H](C)[C@@H](O)C=C/C=C\C=CC=C/C=C(/C)[C@H](O)C[C@H](O)C[C@H](O)C[C@H](O)C[C@H](O)C[C@H](O)C[C@@H]1O	.	.	.	-	50	.
CCc1nc(SCC(=O)Nc2ccccc2N2CCOCC2)c2c(C)c(C)sc2n1	.	.	.	-	-	.
CCOC(=O)C1=C(C)N(C)C(=S)NC1c1cccc(Cl)c1Cl (stereo not given)	-	-	-	64	-	-
O=S1(=O)N=C(Nc2ccc(O)cc2)c2ccccc21	-	-	-	-	-	-
Fc1ccc(C2CC(c3ccco3)=Nc3ccccc3S2)cc1 (stereo not given)	-	-	-	62	-	-
O=C(Nc1cccc([N+](=O)[O-])c1)Nc1cccc([N+](=O)[O-])c1	-	-	-	-	-	-
O=C(Nc1scc(-c2ccccc2)c1C(=O)O)c1ccco1	59	50	-	-	-	-
COc1ccc(NC(=S)Nc2ccc3nc(C)c(C)nc3c2)cc1	-	-	-	-	-	-
CCN(CC)CCCN1C(=O)C(O)=C(C(=O)c2ccco2)C1c1cccc(Cl)c1 (stereo not given)	.	.	.	-	-	.
CC(Sc1nnc(-c2cc3ccccc3o2)n1-c1ccccc1)C(=O)O (stereo not given)	-	46.6	-	-	-	-
Nc1ccn([C@H]2O[C@H](CO)[C@@H]3[O][Sn]([c]4ccccc4)([c]4ccccc4)[O][C@@H]32)c(=O)n1	.	.	.	-	42	.
Cn1nccc1-c1cc(Cl)cc(Cl)c1O	-	73	-	-	-	-
O=C(c1ccccc1)c1ccccc1N1C(=O)C=CC1=O	-	-	-	-	45	-
N/C(Cc1ccccc1Sc1ccccc1)=N\O	-	-	-	-	-	-
NC1=NC(=Nc2cccc(S(N)(=O)=O)c2)c2ccccc21	-	-	-	-	-	-
C=CS(=O)(=O)c1ccc(Oc2ccc(S(=O)(=O)C=C)cc2)cc1	-	-	-	-	72	-
CC(=O)Nc1ccc(S(=O)(=O)n2cnc3cc(C)c(C)cc32)cc1	92.1	104.4	-	-	.	-
COc1ccc(N2C(=S)N=C(Nc3ccccc3)C23CCCCC3)cc1	-	101	-	-	-	-
Cn1nccc1NC(=O)Nc1cccc(Cl)c1	-	-	-	-	-	-
CN(C)c1ncnc2c1ncn2C1OC(CO)C(O)C1O (stereo not given)	-	-	-	-	-	-
COc1ccc(N2CC(C(=O)Nc3cccc(Cl)c3Cl)CC2=O)cc1 (stereo not given)	.	.	.	-	-	.

Assay outcomes as filed in PubChem BioAssay.
